Measurements reported in ChEMBL document CHEMBL1155175, “Salicylidene acylhydrazides that affect type III protein secretion in Salmonella enterica serovar typhimurium” (Antimicrob Agents Chemother, 2007).
The source made the active and inactive calls. No cut-off for these calls is given here.

What was measured:
Salmonella typhimurium [1] = experiment: Inhibition of Salmonella enterica serovar Typhimurium TT16729 invasion in MDCK cells at 20 uM by gentamycin protection assay; assay type: functional, organism-based; details: Salmonella enterica subsp. enterica serovar Typhimurium
Outline: (§1)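 Bacteria grown in LB (overnight, then 1:10 subculture 3 h, 37°C, closed tubes) with compound at 20 µM or DMSO, then seeded on MDCK cells in HEPES-DMEM, MOI 10:1. Gentamicin 50 µg/ml for 45 min; cells lysed at 2 h with 0.5% deoxycholate; invasion = CFU at 2 h / CFU seeded, as percentage of input.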

Salmonella typhimurium [2] = experiment: Antibacterial activity against Salmonella enterica serovar Typhimurium TT16729 at 20 uM to 40 uM; assay type: functional, organism-based; details: Salmonella enterica subsp. enterica serovar Typhimurium
MDCK = experiment: Cytotoxicity against MDCK cells at 20 uM to 40 uM; assay type: cell-based, Canis lupus familiaris; details: dog
Salmonella typhimurium [3] = experiment: Antibacterial activity against Salmonella enterica serovar Typhimurium TT16729 assessed as inhibition of SPI1 protein secretion T3SS-mediated invasion in MDCK cells at 20 uM; assay type: functional, organism-based; details: Salmonella enterica subsp. enterica serovar Typhimurium; outline: as §1
Salmonella typhimurium [4] = experiment: Antibacterial activity against Salmonella enterica serovar Typhimurium TT16729 motility assessed as reduction of swimming zone on soft agar plates at 40 uM; assay type: functional, Salmonella enterica subsp. enterica serovar Typhimurium
Outline: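 Swimming motility on soft agar (tryptone 10 g/liter, NaCl 5 g/liter, 0.3% agar) prepared 1 day ahead, compound at 40 µM final; 20 µl overnight culture inoculated into agar; zone diameter read after 8 h at 37°C.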

Salmonella typhimurium [5] = experiment: Antibacterial activity against Salmonella enterica serovar Typhimurium TT16729 assessed as reduction in expression of bacterial cell bound flagellin at 40 uM by SDS-PAGE; assay type: functional, organism-based; details: Salmonella enterica subsp. enterica serovar Typhimurium
Outline: (§2)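 Bacteria grown 16–18 h in LB with compound (40 or 80 µM) or DMSO; flagellin released by 150 mM NaCl/10 mM HCl for 5 min at room temperature, bacteria removed by centrifugation, supernatant proteins TCA-precipitated and run on 9% SDS-PAGE; loading normalized by OD600.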

RAW264.7 = experiment: Effect on nitric oxide production in mouse RAW264.7 cells; assay type: functional, cell-based
Salmonella typhimurium [6] = experiment: Antibacterial activity against Salmonella enterica serovar Typhimurium TT16729 infected mouse RAW264.7 cells assessed as increase in nitric oxide level at 40 uM after 16 hrs in presence of tetracyclin; assay type: functional, organism-based; details: Salmonella enterica subsp. enterica serovar Typhimurium
Outline: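 RAW264.7 cells infected with opsonized strain TT16729 (MOI 10:1, gentamicin protection), compound in medium from 1 h postinfection; bacterial protein synthesis blocked with tetracycline at 2 h postinfection. Medium nitrite measured at 16 h by Griess reagent (OD525) against sodium nitrite standards.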

Salmonella typhimurium [7] = experiment: Antibacterial activity against Salmonella enterica serovar Typhimurium 14028 assessed as reduction in sseJ-HA fusion protein secretion in hexadecane extracted fraction at 20 and 40 uM by immunoblotting; assay type: functional, organism-based; details: Salmonella enterica subsp. enterica serovar Typhimurium
Outline: (§3)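 Strain 14028 grown overnight in low-pH minimal medium MM5.8 (SPI2-inducing) with compound or DMSO control; whole cells, hexadecane-extractable fraction and cell-free supernatant separated, volumes normalized by OD600, supernatant proteins TCA-precipitated; SseJ-HA detected by immunoblot on 12% SDS-PAGE with anti-HA monoclonal antibody (1:1,000) and chemiluminescence.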

Salmonella typhimurium [8] = experiment: Antibacterial activity against Salmonella enterica serovar Typhimurium 14028 assessed as increase in sseJ-HA fusion protein secretion in bacterial cell containing fraction at 20 and 40 uM by immunoblotting; assay type: functional, organism-based; details: Salmonella enterica subsp. enterica serovar Typhimurium; outline: as §3
Salmonella typhimurium [9] = experiment: Antibacterial activity against Salmonella enterica serovar Typhimurium TT16729 in mouse RAW264.7 cells assessed as increase in intracellular bacterial replication at 40 uM after 16 hrs; assay type: functional, organism-based; details: Salmonella enterica subsp. enterica serovar Typhimurium
Outline: (§4)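 RAW264.7 cells in RPMI/10% FBS infected at MOI 10:1 with LB-agar-grown, mouse-serum-opsonized bacteria; gentamicin 50 µg/ml for 45 min, then 10 µg/ml. Compound added to killing and maintenance media from 1 h postinfection onward. Hypotonic lysis at 2 and 16 h; growth yield = CFU 16 h / CFU 2 h.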

Salmonella typhimurium [10] = experiment: Antibacterial activity against Salmonella enterica serovar Typhimurium 14028 in mouse RAW264.7 cells assessed as reduction of nitric oxide level at 40 uM after 16 hrs; assay type: functional, organism-based; details: Salmonella enterica subsp. enterica serovar Typhimurium
Outline: (§5)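 Opsonized bacteria infect RAW264.7 macrophages (MOI 10:1, gentamicin protection); compound or DMSO present in media from 1 h postinfection. Nitrite accumulated in culture medium at 16 h postinfection measured with Griess reagent (OD525), converted to µM against sodium nitrite standards.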

Salmonella typhimurium [11] = experiment: Antibacterial activity against Salmonella enterica serovar Typhimurium 14028 assessed as inhibition of sseJ-HA fusion protein secretion by immunoblotting; details: Salmonella enterica subsp. enterica serovar Typhimurium
Salmonella typhimurium [12] = experiment: Antibacterial activity against Salmonella enterica serovar Typhimurium TT16729 assessed as reduction in expression of bacterial cell bound flagellin at 80 uM by SDS-PAGE; assay type: functional, organism-based; details: Salmonella enterica subsp. enterica serovar Typhimurium; outline: as §2
Salmonella typhimurium [13] = experiment: Antibacterial activity against Salmonella enterica serovar Typhimurium TT16729 in mouse RAW264.7 cells assessed as increase in nitric oxide level at 40 uM after 16 hrs; assay type: functional, organism-based; details: Salmonella enterica subsp. enterica serovar Typhimurium; outline: as §5
Salmonella typhimurium [14] = experiment: Antibacterial activity against Salmonella enterica serovar Typhimurium TT16729 expressing SPI1 effector protein assessed as increase in beta-lactamase activity in cytosolic fraction at 20 uM by immunoblotting; assay type: functional, organism-based; details: Salmonella enterica subsp. enterica serovar Typhimurium
Outline: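 TT16729 carrying pAUN-1 (SipB–β-lactamase fusion) grown to invasiveness in kanamycin LB, then 2 h in DMEM with kanamycin, L-glutamine and HEPES; compound 20 µM in all steps, DMSO control. Cells lysed (freeze-thaw, lysozyme 1 mg/ml 1 h 4°C, sonication), 5,000 x g clearing, then 50,000 x g 1 h. Cytosolic fraction assayed by nitrocefin (50 µg/ml, PBS) cleavage at A486, per min per OD600 or µg protein.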

Salmonella typhimurium [15] = experiment: Antibacterial activity against Salmonella enterica serovar Typhimurium TT16729 expressing SPI1 effector protein assessed as localization of SipB-beta-lactamase fusion protein in osmotic shock sample at 20 uM by immunoblotting; assay type: functional, organism-based; details: Salmonella enterica subsp. enterica serovar Typhimurium
Salmonella typhimurium [16] = experiment: Antibacterial activity against Salmonella enterica serovar Typhimurium TT16729 assessed as decrease in transcription of lacZ-hilA at 40 uM; assay type: functional, organism-based; details: Salmonella enterica subsp. enterica serovar Typhimurium
Salmonella typhimurium [17] = experiment: Antibacterial activity against Salmonella enterica serovar Typhimurium TT16729 assessed as decrease in transcription of lacZ-prgH at 40 uM; assay type: functional, organism-based; details: Salmonella enterica subsp. enterica serovar Typhimurium
Salmonella typhimurium [18] = experiment: Antibacterial activity against Salmonella enterica serovar Typhimurium TT16729 assessed as decrease in transcription of lacZ-sipC at 40 uM; assay type: functional, organism-based; details: Salmonella enterica subsp. enterica serovar Typhimurium
Salmonella typhimurium [19] = experiment: Antibacterial activity against Salmonella enterica serovar Typhimurium TT16729 assessed as decrease in spvA-lacZ expression at 40 uM; assay type: functional, organism-based; details: Salmonella enterica subsp. enterica serovar Typhimurium
Salmonella typhimurium [20] = experiment: Antibacterial activity against Salmonella enterica serovar Typhimurium TT16729 in mouse RAW264.7 cells assessed as reduction of intracellular bacterial replication at 40 uM after 16 hrs; assay type: functional, organism-based; details: Salmonella enterica subsp. enterica serovar Typhimurium; outline: as §4
Salmonella typhimurium [21] = experiment: Antibacterial activity against Salmonella enterica serovar Typhimurium 14028 in mouse RAW264.7 cells assessed as reduction of intracellular bacterial replication at 40 uM after 16 hrs; assay type: functional, organism-based; details: Salmonella enterica subsp. enterica serovar Typhimurium; outline: as §4
Salmonella typhimurium [22] = experiment: Antibacterial activity against Salmonella enterica serovar Typhimurium 14028 in mouse RAW264.7 cells assessed as increase in nitric oxide level at 40 uM after 16 hrs; assay type: functional, organism-based; details: Salmonella enterica subsp. enterica serovar Typhimurium; outline: as §5

SMILES	Activity (Salmonella typhimurium [1])	Activity (Salmonella typhimurium [2])	Activity (MDCK)	Activity (Salmonella typhimurium [3])	Activity (Salmonella typhimurium [4])	also measured
O=C(N/N=C/c1cc(Br)ccc1O)c1cccnc1	Active	inactive	Non-toxic	Active	2.4 cm	Activity (Salmonella typhimurium [5]): Active
O=C(N/N=C/c1c(O)ccc2ccccc12)c1ccc(Cl)cc1	Active	inactive	Non-toxic	Active	3.1 cm	Activity (RAW264.7): inactive; Activity (Salmonella typhimurium [6]): Active; Activity (Salmonella typhimurium [7]): Active; Activity (Salmonella typhimurium [8]): inactive; Activity (Salmonella typhimurium [9]): Active; Activity (Salmonella typhimurium [10]): Active; Activity (Salmonella typhimurium [11]): Active
NC(=O)C(=O)N/N=C/c1cc(Br)ccc1O	Active	inactive	Non-toxic	Active	1.7 cm	Activity (Salmonella typhimurium [5]): Active; Activity (Salmonella typhimurium [12]): Active
O=C(N/N=C/c1ccc(O)c(O)c1O)c1ccco1	Active	inactive	Non-toxic	Active	2.9 cm	
O=C(N/N=C/c1cc(Br)cc(Br)c1O)c1ccc([N+](=O)[O-])cc1	Active	inactive	Non-toxic	Active	2.9 cm	
O=C(N/N=C/c1cc(Cl)cc(Cl)c1O)c1ccccc1	Active	inactive	Non-toxic	Active	2.7 cm	
O=C(N/N=C/c1cc(Br)cc(Br)c1O)c1cccnc1	Active	inactive	Non-toxic	Active	2.7 cm	Activity (Salmonella typhimurium [13]): Active; Activity (Salmonella typhimurium [14]): Active; Activity (Salmonella typhimurium [15]): inactive; Activity (Salmonella typhimurium [16]): Active; Activity (Salmonella typhimurium [17]): Active; Activity (Salmonella typhimurium [18]): Active; Activity (Salmonella typhimurium [19]): Active; Activity (Salmonella typhimurium [20]): Active; Activity (Salmonella typhimurium [21]): Active; Activity (Salmonella typhimurium [22]): Active; Activity (RAW264.7): inactive; Activity (Salmonella typhimurium [7]): Active; Activity (Salmonella typhimurium [8]): inactive; Activity (Salmonella typhimurium [11]): Active
CCOc1cccc(/C=N/NC(=O)C(N)=O)c1O	Active	inactive	Non-toxic	Active	2.7 cm	Activity (Salmonella typhimurium [12]): inactive
O=C(N/N=C/c1ccc(O)c(O)c1O)c1ccccc1	Active	inactive	Non-toxic	Active	3.3 cm	
